From ChEMBL document CHEMBL1275277, “Synthesis of bioactive polyheterocyclic ring systems as 5α-reductase inhibitors” (Eur J Med Chem, 2010)

Legend:
Rattus norvegicus [1] = experiment: Inhibition of 5-alpha-reductase activity in sc dosed Sprague-Dawley rat assessed as effect on serum steroid level administered on postnatal third day measured after 7 weeks of age by radioimmunoassay relative to anastrozole; format: functional
Rattus norvegicus [2] = experiment: Acute toxicity in sc dosed albino rat; format: organism-based; details: in vivo
How it was run: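 Male albino rats were injected with increasing doses of each agent. LD50 and LD90, the doses killing 50% and 90% of the animals, were calculated by a published method.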

Rattus norvegicus [3] = experiment: Inhibition of 5-alpha-reductase activity in sc dosed Sprague-Dawley rat assessed as effect on serum steroid level administered on postnatal third day measured after 7 weeks of age by radioimmunoassay; format: functional
How it was run: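 Male Sprague–Dawley rats, 12 per group, given compound sc in 5% Tween 80 in water from postnatal day 3 until 7 weeks of age. Vehicle-treated negative control; anastrozole as positive control. Serum testosterone and DHT measured by RIA after ether extraction, using specific antisera and tritiated tracer, 24 h at 4 °C. Levels read from a standard curve and compared with vehicle controls to give ED50.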

Structure (SMILES)	fold change (FC) (Rattus norvegicus [1])	LD50 (Rattus norvegicus [2]) [µg/kg]	LD90 (Rattus norvegicus [2]) [µg/kg]	ED50 (Rattus norvegicus [3]) [µg/kg]
CCOC(=O)C1=NN(c2ccc(C)cc2)C2=NC3=C(CN(CC)C/C3=C\c3ccc(C)cc3)C(c3ccc(C)cc3)N12 (configuration not stated)	1.09	224.33	514.33	1
CCN1CC2=C(N=C3N(c4ccc(C)cc4)N=C(C(=O)Nc4ccccc4)N3C2c2ccc(C)cc2)/C(=C/c2ccc(C)cc2)C1 (configuration not stated)	1.178	236.28	417.34	0.925
CCN1CC2=C(N=C3N(c4ccccc4)N=C(C(=O)Nc4ccccc4)N3C2c2ccc(C)cc2)/C(=C/c2ccc(C)cc2)C1 (configuration not stated)	2.523	6534.45	1950.12	0.432
CCN1CC2=C(N=C3N(c4ccc(Cl)cc4)N=C(C(C)=O)N3C2c2ccc(C)cc2)/C(=C/c2ccc(C)cc2)C1 (configuration not stated)	1.273	312.34	735.34	0.856
CCN1CC2=C(NC(=S)NC2c2ccc(C)cc2)/C(=C/c2ccc(C)cc2)C1 (configuration not stated)	0.5798	222.23	434.76	1.88
CCN1CC2=C(N=C3N(c4ccccc4)N=C(C(C)=O)N3C2c2ccc(C)cc2)/C(=C/c2ccc(C)cc2)C1 (configuration not stated)	1.196	257.23	419.23	0.911
CCN1C/C(=C\c2ccc(C)cc2)c2nc3[nH]c(=S)[nH]c(=O)c3c(-c3ccc(C)cc3)c2C1	1.371	447.88	937.34	0.795
CCN1C/C(=C\c2ccc(C)cc2)c2nc3nc4n(c(=O)c3c(-c3ccc(C)cc3)c2C1)C(=O)CS4	1.423	516.56	1148.5	0.766
CCOC(=O)C1=NN(c2ccc(Cl)cc2)C2=NC3=C(CN(CC)C/C3=C\c3ccc(C)cc3)C(c3ccc(C)cc3)N12 (configuration not stated)	2.472			0.441
CC(C)(C#N)c1cc(Cn2cncn2)cc(C(C)(C)C#N)c1 [ANASTROZOLE]		2.415	3.69	1.09
